For six molecules, IC50 results are on record in ChEMBL document CHEMBL1137445, “Bioassay-guided fractionation of pterocarpans from roots of Harpalyce brasiliana Benth” (Bioorg Med Chem, 2007).

The structures appear in SMILES notation. Converted amounts (≈) assume the structure as drawn.

One test deals with HL-60. Briefly: Cytotoxicity against human HL60 cells by MTT assay. Type of test: functional, cell-based. The method, boiled down: (§1)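 Cell lines were from NCI. Viability was read by MTT reduction to formazan. IC50 and 95% confidence interval came from nonlinear regression of three independent experiments.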
On the technique in general: Tetrazolium dyes change colour on reduction, which living cells bring about.

A further test concerns HCT-8 (human). Briefly: Cytotoxicity against human HCT-8 cells by MTT assay.
The subject of another test is MDA-MB-435. Nature of the test: Cytotoxicity against human MDA-MB-435 cells by MTT assay. Type of test: functional, cell-based. The method, boiled down:
as §1

For test [1], the system named is Lytechinus variegatus. Nature of the test: Antimitotic activity against Lytechinus variegatus at blastulae stage of egg development. Type of test: functional, tissue-based. Conditions: Blastula stage. The method, boiled down: (§2)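 Eggs were fertilized with diluted sperm in filtered seawater, and fertilization was confirmed by elevation of the vitellin membrane. Compounds were added 5 min after fertilization over a 0.1–100 range. Incubation was at room temperature. Aliquots were fixed in equal-volume 10% formaldehyde at first cleavage, third cleavage and blastula. 100 eggs were scored per concentration for % normal development. IC50 and 95% CI came from nonlinear regression of 3 independent experiments.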

For test [2], the system named is Lytechinus variegatus. Briefly: Antimitotic activity against Lytechinus variegatus at tertiary cleavage stage of egg development. Type of test: functional, tissue-based. Put shortly:
as §2

Test [3] deals with Lytechinus variegatus. Briefly: Antimitotic activity against Lytechinus variegatus at primary cleavage stage of egg development. Type of test: functional, tissue-based. Put shortly:
as §2

Consider `Oc1ccc2c(c1)OC[C@H]1c3cc4c(cc3O[C@@H]21)OCO4` [MAACKIAIN], for which the IC50 is 17.9 µg/mL (≈ 63 µM) in the test on HL-60; more than 25 µg/mL with HCT-8 (human); 11.5 µg/mL (≈ 40.5 µM) in the test with MDA-MB-435; 4.6 µg/mL (≈ 16.2 µM) in the test with Lytechinus variegatus [1]; 4.3 µg/mL (≈ 15.1 µM) with Lytechinus variegatus [2]; 6.5 µg/mL (≈ 22.9 µM) in the test on Lytechinus variegatus [3].

Take `CC1(C)C=Cc2c(ccc3c2OCC2c4cc5c(cc4OC32)OCO5)O1` (stereo unspecified) [LEIOCARPIN]: the IC50 came to 5.5 µg/mL (≈ 15.7 µM) in the test with HL-60; 6.9 µg/mL (≈ 19.7 µM) in the test with HCT-8 (human); 13.7 µg/mL (≈ 39.1 µM) in the test on MDA-MB-435; 0.2 µg/mL (≈ 0.571 µM) in the test with Lytechinus variegatus [1]; 0.4 µg/mL (≈ 1.14 µM) with Lytechinus variegatus [2]; 1.1 µg/mL (≈ 3.14 µM) in the test with Lytechinus variegatus [3].

In the case of `CC(C)=CCc1c(O)ccc2c1OCC1c3cc4c(cc3OC21)OCO4` (stereo unspecified), the IC50 in the test with HL-60 is 3.1 µg/mL (≈ 8.8 µM); in the test on HCT-8 (human), 8.5 µg/mL (≈ 24.1 µM); in the test on MDA-MB-435, 4.9 µg/mL (≈ 13.9 µM); with Lytechinus variegatus [1], 3.3 µg/mL (≈ 9.36 µM); in the test with Lytechinus variegatus [2] it was 4.8 µg/mL (≈ 13.6 µM); in the test with Lytechinus variegatus [3], 15.2 µg/mL (≈ 43.1 µM).

With `CC(CO)CCc1cc2c(cc1O)OCC1c3cc4c(cc3OC21)OCO4` (stereo unspecified), the IC50 is more than 25 µg/mL in the test on HL-60; 10.8 µg/mL (≈ 29.2 µM) with HCT-8 (human); 16.9 µg/mL (≈ 45.6 µM) with MDA-MB-435; 1.7 µg/mL (≈ 4.59 µM) with Lytechinus variegatus [1]; 2.1 µg/mL (≈ 5.67 µM) with Lytechinus variegatus [2]; 5.18 µg/mL (≈ 14 µM) in the test with Lytechinus variegatus [3].

Regarding `COc1cccc2c1C(=O)c1c(O)c3c(c(O)c1C2=O)C[C@@](O)(C(=O)CO)C[C@@H]3O[C@H]1C[C@H](N)[C@H](O)[C@H](C)O1` [DOXORUBICIN], the IC50 in the test with HL-60 is 0.02 µg/mL (≈ 0.0368 µM); in the test on HCT-8 (human), 0.01 µg/mL (≈ 0.0184 µM); with MDA-MB-435, […]; in the test with Lytechinus variegatus [1], 0.54 µg/mL (≈ 0.994 µM); with Lytechinus variegatus [2], 0.34 µg/mL (≈ 0.626 µM); in the test with Lytechinus variegatus [3] it was 6.28 µg/mL (≈ 11.6 µM).

On to `C/C(=C\Cc1c(O)ccc2c1OCC1c3cc4c(cc3OC21)OCO4)CO` (stereo unspecified), for which the IC50 in the test with HL-60 is 16.2 µg/mL (≈ 44 µM); with HCT-8 (human), 8.8 µg/mL (≈ 23.9 µM); in the test with MDA-MB-435 it was more than 25 µg/mL; with Lytechinus variegatus [1] it was 0.43 µg/mL (≈ 1.17 µM); in the test on Lytechinus variegatus [2], 0.52 µg/mL (≈ 1.41 µM); in the test with Lytechinus variegatus [3], 1.5 µg/mL (≈ 4.07 µM).

In general, IC50 refers to the midpoint of a concentration-inhibition curve.
